Laboratory results as given in ChEMBL document CHEMBL4257478, “Design, synthesis and evaluation of (R)-3-(7-(methyl(7H-pyrrolo[2,3-d]pyrimidin-4-yl)amino)-5-azaspiro[2.4]heptan-5-yl)-3-oxopropanenitrile as a JAK1-selective inhibitor” (Medchemcomm, 2018).

Tests used:
[1] = Metabolic stability in human plasma assessed as parent compound remaining at 10 uM after 30 mins by LC-MS/MS method; type: ADME, cell-free; details: read-out: Stability
How it was run: (§1)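 Human plasma spiked with test article at 10 μM and incubated at 37 °C for 0, 30 and 120 min. Acetonitrile with chlorpropamide internal standard added, sample centrifuged at 4 °C, supernatant analysed by LC-MS/MS; result given as percent remaining.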

[2] = Metabolic stability in human plasma assessed as parent compound remaining at 10 uM after 120 mins by LC-MS/MS method; type: ADME, cell-free; details: read-out: Stability; how it was run: as §1
[3] = Protein binding in human plasma at 10 uM after 4 hrs by rapid equilibrium dialysis method; type: ADME, cell-free; details: read-out: PPB (converted)
How it was run: (§2)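 Rapid equilibrium dialysis of human or rat plasma dosed at 10 μM against PBS pH 7.4, 4 h at 37 °C. Plasma and buffer aliquots were matrix-matched with blank buffer or plasma, precipitated with acetonitrile containing chlorpropamide internal standard, and analysed by LC-MS/MS. Dexamethasone and warfarin served as positive controls.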

[4] = Protein binding in rat plasma at 10 uM after 4 hrs by rapid equilibrium dialysis method; type: ADME, cell-free; details: read-out: PPB (converted); how it was run: as §2
[5] = Metabolic stability in human liver microsomes assessed as parent compound remaining at 1 uM preincubated for 5 mins followed by addition of NADPH regenerating system and measured after 30 mins by LC-MS/MS method; type: ADME, microsome; details: read-out: Stability
How it was run: (§3)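 Liver microsomes (0.5 mg/mL; human, dog or mouse) in 0.1 M phosphate buffer with test article at 1 μM, preincubated 5 min at 37 °C. NADPH regenerating system added, then 30 min at 37 °C. Acetonitrile with chlorpropamide internal standard added, sample centrifuged, supernatant analysed by LC-MS/MS.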

[6] = Metabolic stability in dog liver microsomes assessed as parent compound remaining at 1 uM preincubated for 5 mins followed by addition of NADPH regenerating system and measured after 30 mins by LC-MS/MS method; type: ADME, Canis lupus familiaris, microsome; details: read-out: Stability; how it was run: as §3
[7] = Metabolic stability in rat liver microsomes assessed as parent compound remaining at 1 uM preincubated for 5 mins followed by addition of NADPH regenerating system and measured after 30 mins by LC-MS/MS method; type: ADME, microsome; details: read-out: Stability
How it was run: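 Liver microsomes (0.5 mg/mL) in 0.1 M phosphate buffer with test article at 1 μM. Preincubated 5 min at 37 °C, then NADPH regeneration system added and incubated 30 min at 37 °C. Quenched with acetonitrile containing chlorpropamide internal standard and centrifuged; supernatant analysed by LC-MS/MS for % parent remaining. Verapamil served as positive control.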

[8] = Metabolic stability in mouse liver microsomes assessed as parent compound remaining at 1 uM preincubated for 5 mins followed by addition of NADPH regenerating system and measured after 30 mins by LC-MS/MS method; type: ADME, microsome; details: read-out: Stability; how it was run: as §3
[9] = Apparent permeability across apical to basolateral side in human Caco2 cells at 25 uM measured every 15 mins for 60 mins by LC-MS/MS method; type: ADME, cell-based; details: Caco-2
How it was run: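 Caco-2 cells were seeded at 1×10^6 per 12-well transwell and grown 3 weeks. Test article was 25 μM in HBSS transport buffer (10 mM glucose, 4 mM bicarbonate, 1 mM HEPES, pH 7.4), added to the apical or basolateral side. Incubated 60 min at 37 °C with sampling every 15 min; LC-MS/MS read-out.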

CYP1A2 = molecular target: T1, CYP1A2 (Homo sapiens, UniProt P05177); experiment: Inhibition of CYP1A2 in human liver microsomes assessed as remaining activity at 10 uM using phenacetin as substrate preincubated for 5 mins followed by addition of NADPH regenerating system and measured after 15 mins by LC-MS/MS analysis relative to control; type: ADME; details: probe phenacetin, read-out: Activity
T1 sequence (P05177 whole entry): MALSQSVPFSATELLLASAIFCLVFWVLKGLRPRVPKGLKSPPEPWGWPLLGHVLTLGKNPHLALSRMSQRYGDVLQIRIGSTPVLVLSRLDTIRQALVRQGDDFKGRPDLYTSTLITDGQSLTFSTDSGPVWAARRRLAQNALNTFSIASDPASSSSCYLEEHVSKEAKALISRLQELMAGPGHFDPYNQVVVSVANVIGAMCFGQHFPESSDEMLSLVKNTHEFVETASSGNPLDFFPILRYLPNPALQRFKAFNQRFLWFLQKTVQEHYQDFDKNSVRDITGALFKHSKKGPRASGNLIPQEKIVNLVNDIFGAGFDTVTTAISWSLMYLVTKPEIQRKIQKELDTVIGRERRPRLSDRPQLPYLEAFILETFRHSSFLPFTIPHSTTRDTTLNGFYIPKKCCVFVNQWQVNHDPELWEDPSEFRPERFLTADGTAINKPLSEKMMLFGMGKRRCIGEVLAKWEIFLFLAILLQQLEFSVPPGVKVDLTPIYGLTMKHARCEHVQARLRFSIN
How it was run: (§4)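 Human liver microsomes (0.25 mg/mL) in 0.1 M phosphate buffer with test article at 0 or 10 μM and substrate cocktail, preincubated 5 min at 37 °C. Cocktail A: phenacetin 50 μM, coumarin 2.5 μM, S-mephenytoin 100 μM, dextromethorphan 5 μM, midazolam 2.5 μM. Cocktail B: bupropion 50 μM, amodiaquine 2.5 μM, tolbutamide 100 μM, chlorzoxazone 50 μM. NADPH system added, then 15 min at 37 °C; acetonitrile quench, LC-MS/MS.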

CYP2B6 = molecular target: T2, CYP2B6 (Homo sapiens, UniProt P20813); experiment: Inhibition of CYP2B6 in human liver microsomes assessed as remaining activity at 10 uM using bupropion as substrate preincubated for 5 mins followed by addition of NADPH regenerating system and measured after 15 mins by LC-MS/MS analysis relative to control; type: ADME; details: probe bupropion, read-out: Activity; how it was run: as §4
T2 sequence (P20813 whole entry): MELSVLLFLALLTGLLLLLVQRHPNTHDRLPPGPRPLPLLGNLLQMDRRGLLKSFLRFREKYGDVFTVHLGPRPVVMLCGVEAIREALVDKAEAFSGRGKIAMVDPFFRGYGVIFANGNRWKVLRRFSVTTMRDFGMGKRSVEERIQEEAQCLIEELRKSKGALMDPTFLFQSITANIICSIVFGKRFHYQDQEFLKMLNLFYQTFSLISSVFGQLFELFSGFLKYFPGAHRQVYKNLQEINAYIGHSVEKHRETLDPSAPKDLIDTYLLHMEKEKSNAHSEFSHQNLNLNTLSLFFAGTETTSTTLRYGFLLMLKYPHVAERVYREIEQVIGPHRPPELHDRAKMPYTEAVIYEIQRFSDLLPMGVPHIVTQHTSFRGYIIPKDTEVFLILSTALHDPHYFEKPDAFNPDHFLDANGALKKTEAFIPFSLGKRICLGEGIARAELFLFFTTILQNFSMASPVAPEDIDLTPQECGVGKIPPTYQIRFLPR

CYP2C9 = CYP2C9 (Homo sapiens, UniProt P11712); experiment: Inhibition of CYP2C9 in human liver microsomes assessed as remaining activity at 10 uM using tolbutamide as substrate preincubated for 5 mins followed by addition of NADPH regenerating system and measured after 15 mins by LC-MS/MS analysis relative to control; type: ADME; details: probe tolbutamide, read-out: Activity; how it was run: as §4
CYP2C19 = CYP2C19 (Homo sapiens, UniProt P33261); experiment: Inhibition of CYP2C19 in human liver microsomes assessed as remaining activity at 10 uM using S-mephenytoin as substrate preincubated for 5 mins followed by addition of NADPH regenerating system and measured after 15 mins by LC-MS/MS analysis relative to control; type: ADME; details: probe S-mephenytoin, read-out: Activity; how it was run: as §4
Chain of CYP2C19 (P33261 whole entry): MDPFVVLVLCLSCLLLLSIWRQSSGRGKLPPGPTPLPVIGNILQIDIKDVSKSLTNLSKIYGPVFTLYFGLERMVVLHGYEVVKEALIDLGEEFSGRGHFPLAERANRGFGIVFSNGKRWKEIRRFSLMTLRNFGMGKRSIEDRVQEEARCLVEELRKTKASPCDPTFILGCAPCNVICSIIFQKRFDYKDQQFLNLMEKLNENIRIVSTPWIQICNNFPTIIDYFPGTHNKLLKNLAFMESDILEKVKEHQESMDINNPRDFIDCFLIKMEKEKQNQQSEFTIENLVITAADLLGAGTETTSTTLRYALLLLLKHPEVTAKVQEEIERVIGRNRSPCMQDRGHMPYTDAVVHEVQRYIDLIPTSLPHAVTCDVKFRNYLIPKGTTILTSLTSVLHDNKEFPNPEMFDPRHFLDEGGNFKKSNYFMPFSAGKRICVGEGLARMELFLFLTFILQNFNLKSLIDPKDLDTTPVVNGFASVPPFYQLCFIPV

Chain of CYP2C9 (P11712 whole entry): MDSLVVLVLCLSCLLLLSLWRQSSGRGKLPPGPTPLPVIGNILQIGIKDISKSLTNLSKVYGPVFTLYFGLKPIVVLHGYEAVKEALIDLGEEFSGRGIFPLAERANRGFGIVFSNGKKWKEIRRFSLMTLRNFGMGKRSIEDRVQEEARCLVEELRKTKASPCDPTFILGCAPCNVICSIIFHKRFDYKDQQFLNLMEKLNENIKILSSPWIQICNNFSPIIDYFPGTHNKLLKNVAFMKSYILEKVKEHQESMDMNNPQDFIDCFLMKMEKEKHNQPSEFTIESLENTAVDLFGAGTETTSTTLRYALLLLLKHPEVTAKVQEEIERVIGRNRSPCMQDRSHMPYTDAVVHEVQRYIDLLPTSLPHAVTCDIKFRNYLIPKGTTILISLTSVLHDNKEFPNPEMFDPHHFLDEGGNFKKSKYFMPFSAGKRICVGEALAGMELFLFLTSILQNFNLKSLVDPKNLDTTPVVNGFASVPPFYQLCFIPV

Row | remaining at 0.5 h, 10 µM [1] [%] | remaining at 2 h, 10 µM [2] [%] | fraction unbound at 4 h, 10 µM [3] | fraction unbound at 4 h, 10 µM [4] | remaining at 0.5 h, 1 µM [5] [%] | remaining at 0.5 h, 1 µM [6] [%] | remaining at 0.5 h, 1 µM [7] [%] | remaining at 0.5 h, 1 µM [8] [%] | Papp A→B at 1 h, 25 µM [9] [×10⁻⁶ cm/s] | activity at 0.25 h, 10 µM (CYP1A2) [%] | activity at 0.25 h, 10 µM (CYP2B6) [%] | activity at 0.25 h, 10 µM (CYP2C9) [%] | activity at 0.25 h, 10 µM (CYP2C19) [%] | Compound
1 | > 100 | > 100 | 0.556 | 0.505 | 79.7 | 56.1 | 22.9 | 33.9 | 25.4 | 99.9 | > 100 | 90.7 | 93.8 | CCS(=O)(=O)N1C[C@H](N(C)c2ncnc3[nH]ccc23)C2(CC2)C1
2 | 96.6 | 98.6 | 0.126 | 0.142 | 6 | 5.5 | 2.4 | 3.2 | 13.4 | 65.7 | 92 | 50.4 | 55.8 | CN(c1ncnc2[nH]ccc12)[C@H]1CN(S(=O)(=O)c2cccc(C#N)c2)CC12CC2
3 | 95 | 98.5 | 0.702 | 0.813 | 94.6 | 99.9 | 84.8 | 84.9 | 6.6 | 92.5 | 91.5 | 84.4 | 66 | CN(c1ncnc2[nH]ccc12)[C@H]1CN(C(=O)CC#N)CC12CC2
